Results as given in ChEMBL document CHEMBL1122366, “Potential antiatherosclerotic agents. 3. Substituted benzoic and non benzoic acid analogues of cetaben” (1983).

Tests used:
[1] = system: Rattus norvegicus; assay: In vivo triglyceride lowering activity when dosed as 0.01 % of the diet; type: functional
Summary of the method: (§1)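 Normal rats were dosed in the diet. Serum sterol and triglyceride levels were measured and expressed as the mean percent of control values. Significance versus control was reported at p < 0.05, 0.01 and 0.001.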

[2] = system: Rattus norvegicus; assay: In vivo triglyceride lowering activity dosed at 0.10 % of the diet.; type: functional; summary of the method: as §1
[3] = system: Rattus norvegicus; assay: In vivo sterol lowering activity when dosed as 0.01 % of the diet; type: functional; summary of the method: as §1
[4] = system: Rattus norvegicus; assay: In vivo sterol lowering activity when dosed as 0.03 % of the diet; type: functional; summary of the method: as §1
[5] = system: Rattus norvegicus; assay: In vivo triglyceride lowering activity when dosed at 0.03 % of the diet; type: functional; summary of the method: as §1
[6] = system: Rattus norvegicus; assay: In vivo sterol lowering activity at dose of 0.10 % of the diet; type: functional; summary of the method: as §1
[7] = molecular target: T1, Sterol O-acyltransferase 1 (Rattus norvegicus) (UniProt O70536); assay: In vitro inhibition of acyl coenzyme A:cholesterol acyltransferase; set-up: concentration or dose not given beside the values; conditions: concentration not given here
T1 sequence (whole entry): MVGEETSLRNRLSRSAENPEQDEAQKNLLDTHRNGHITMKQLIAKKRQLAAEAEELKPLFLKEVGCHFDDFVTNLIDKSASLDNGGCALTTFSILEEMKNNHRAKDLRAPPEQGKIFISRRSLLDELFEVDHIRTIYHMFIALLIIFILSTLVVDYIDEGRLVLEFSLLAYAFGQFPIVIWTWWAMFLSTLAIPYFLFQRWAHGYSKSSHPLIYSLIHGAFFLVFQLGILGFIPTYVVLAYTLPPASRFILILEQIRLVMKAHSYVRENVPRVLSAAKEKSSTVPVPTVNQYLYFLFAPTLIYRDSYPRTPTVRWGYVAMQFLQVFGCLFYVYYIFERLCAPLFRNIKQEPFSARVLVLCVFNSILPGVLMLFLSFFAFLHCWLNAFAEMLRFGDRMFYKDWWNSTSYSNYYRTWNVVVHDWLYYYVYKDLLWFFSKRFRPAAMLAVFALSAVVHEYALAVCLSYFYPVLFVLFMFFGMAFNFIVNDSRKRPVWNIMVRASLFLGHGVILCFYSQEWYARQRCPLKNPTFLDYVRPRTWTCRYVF
Summary of the method: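 Enzyme fatty acyl-CoA:cholesterol acyltransferase (ACAT), assayed in vitro at a single drug concentration of 5.2 μg/mL. The value is the mean percent inhibition of enzyme activity.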

| SMILES | inhibition [7] | serum triglyceride level, percent of control [1] | serum triglyceride, percent of control [2] | serum sterol level, % of control [3] | serum sterol level, percent of control [4] | serum triglyceride level, percent of control [5] | serum sterol level, percent of control [6] |
| --- | --- | --- | --- | --- | --- | --- | --- |
| CCCCCCCCCCCCCCCCNc1ccc(C(=O)O)cc1C | 1% | 75% | 101% | 94% | 92% | 96% | <91% |
| CCCCCCCCCCCCCCCCNc1ccc(C(=O)NCCS(=O)(=O)O)cc1 | < 45% | <67% | <56% | 91% | 90% | 71% | <80% |
| CCCCCCCCCCCCCCCCNc1ccc(C(=O)NO)cc1 | 9% | 70% | 82% | 106% | 106% | 76% | 104% |
| CCCCCCCCCCCCCCCCNc1ccc(C(=O)CC(=O)C(=O)OC)cc1 | < 43% | 101% | 81% | 92% | 96% | 77% | 85% |
| CCCCCCCCCCCCCCCCNc1ccc(C(=O)OCC(=O)OCC)cc1 | 15% | 92% | 72% | <80% | <81% | 76% | <66% |

More lines, main results first:

| inhibition [7] | SMILES | serum triglyceride level, percent of control [1] | serum triglyceride, percent of control [2] | serum sterol level, % of control [3] | serum sterol level, percent of control [4] | serum triglyceride level, percent of control [5] | serum sterol level, percent of control [6] |
| --- | --- | --- | --- | --- | --- | --- | --- |
| 0% | CCCCCCCCCCCCCCCCNc1ccc(C(=O)C(C)(C)C(=O)OCC)cc1 | 101% | 101% | 94% | 103% | <65% | 90% |
| < 27% | CCCCCCCCCCCCCCCCNc1ccc(C(=O)O)cc1F | 91% | <49% | 108% | 98% | 89% | <79% |
| 13% | CCCCCCCCCCCCCCCCNc1ccc(C(=O)OCC(C)(C)CO)cc1 | 103% | 101% | 97% | 93% | 92% | 101% |
| 2% | CCCCCCCCCCCCCCCCNc1ccc(C2=NCCCO2)cc1 | 99% | <68% | 97% | 100% | 127% | <87% |
| 0% | CCCCCCCCCCCCCCCCNc1ccc(C(=O)Oc2ccccc2)cc1 | 105% | <76% | 89% | 85% | 76% | <84% |
| 11% | CCCCCCCCCCCCCCCCNc1ccc(C(=O)NS(C)(=O)=O)cc1 | 77% | <54% | 94% | <84% | <73% | <87% |
| 28% | CCCCCCCCCCCCCCCCNc1ccc(C(=O)OCC(CO)OC(C)=O)cc1 (stereo unspecified) | 90% | <47% | 118% | 85% | <71% | 86% |
| < 40% | CCCCCCCCCCCCCCCCNc1ccc(C(=O)C(C#N)C(=O)OCC)cc1 (stereo unspecified) | 83% | 105% | 115% | 100% | 90% | 100% |
